Assay [1] deals with CHD4 PHD2 finger (GST-fusion). It is filed as binding. As to conditions: C-terminal biotinylated peptides (residues 1–21; H3K27/H3K36 residues 21–44), streptavidin–Sepharose beads, 50 mM Tris pH 7.5, 150 mM NaCl, 0.05% Nonidet P-40; anti-GST HRP detection.
A further assay addresses CHD4 PHD2 finger (Homo sapiens, UniProt Q14839). Briefly: NMR titration. It is filed as binding. The conditions noted are these: for NMR exchange regime: 1H,15N HSQC titration, NMR time scale.
The next assay deals with CHD4 PHD2 F448A mutant. Briefly: Binding and NMR of F448A mutant. As to conditions: F448A mutant vs wild-type. In short, it runs like this: (§1)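 Point mutant of the PHD2 finger was made by PCR mutagenesis and expressed as a GST fusion in E. coli BL21(DE3) pLysS on ¹⁵NH₄Cl minimal medium. It was purified on glutathione beads, tag-cleaved, then held in 20 mM Tris pH 6.8–7.5, 150 mM NaCl, 10 mM DTT and 1 mM NaN₃. ¹H,¹⁵N HSQC was run at 500 MHz with increasing 12-mer histone tail peptides. Kd came from a nonlinear least-squares fit of normalized shift changes.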

Assay [2] relates to CHD4 PHD2 finger, Asp^454 substituted with valine. The assay can be described thus: Binding of PHD2 with Asp454 substituted with valine. As to conditions: Asp454 to valine mutant.
The target of the next assay is CHD4 PHD2 E447A mutant (Homo sapiens, UniProt Q14839, E450A). Briefly: NMR titration, E447A mutant. Format: binding. The gist of the method:
as §1

Another assay concerns the target CHD4 PHD2 C460W mutant (Homo sapiens, UniProt Q14839, C463W). Briefly: NMR titration, C460W mutant. It is filed as binding. The gist of the method:
as §1

In assay [3] the test system is PHD fingers of BHC80 and AIRE (mutants). As to conditions: aspartate to alanine or hydrophobic residue to tryptophan; ref [17],[27]; cited from earlier work.

Sequence of CHD4 PHD2 finger (Q14839 449-496 limits assumed): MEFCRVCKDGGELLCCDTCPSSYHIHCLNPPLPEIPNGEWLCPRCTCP
Sequence of CHD4 PHD2 E447A mutant (Q14839 449-496 E450A limits assumed): as the sequence (Q14839 449-496 limits assumed) above, with E2A counted along it
Sequence of CHD4 PHD2 C460W mutant (Q14839 449-496 C463W limits assumed): as the sequence (Q14839 449-496 limits assumed) above, with C15W counted along it

Consider “H3K4me1: histone H3 mono-methylated at Lys^4”, for which the “Binding in pull-down (Western blot)” value in assay [1] is reported as “significantly weaker”.

For the substance “H3K9ac: histone H3 acetylated at Lys^9 (20-mer, Anaspec, in NMR; residues 1–21 in pull-down)”, the NMR exchange regime entry with CHD4 PHD2 finger was “intermediate-to-fast exchange regime”. Also, the “Binding compared with wild-type” value in the assay on CHD4 PHD2 F448A mutant is recorded as “more weakly”.

Take “H3K9me3: histone H3 tri-methylated at Lys^9”: the NMR exchange regime result with CHD4 PHD2 finger was “intermediate-to-fast exchange regime”. The “Binding compared with wild-type” value in assay [2] is listed as “significantly compromised”; in the assay on CHD4 PHD2 F448A mutant, “more weakly”.

In the case of “H3K9me1: histone H3 mono-methylated at Lys^9”, the “Binding in pull-down (Western blot)” value in assay [1] is reported as “able to recognize”.

With “H3K4me3: histone H3 tri-methylated at Lys^4”, in assay [1], the “Binding in pull-down (Western blot)” value is given as “significantly weaker”. Also, in the assay with CHD4 PHD2 finger, the NMR exchange regime result is listed as “fast exchange regime”.

A word on the Kd: it is the equilibrium constant for the complex coming apart. As to “unmodified H3: unmodified histone H3 N-terminal tail peptide (residues 1–21 biotinylated in pull-down; 12-mer in NMR)”, in the assay with CHD4 PHD2 finger, the NMR exchange regime entry was “intermediate-to-fast exchange regime”. Moreover, the Kd in the assay with CHD4 PHD2 E447A mutant (E447A mutant) was found to be 900 µM; in the assay with CHD4 PHD2 C460W mutant (C460W mutant) it was 3700 µM. For the same substance, the “Binding compared with wild-type” value with CHD4 PHD2 E447A mutant (E447A mutant vs wild-type) and with CHD4 PHD2 C460W mutant (C460W mutant vs wild-type) was “significantly weaker” throughout. In addition, the “Interaction with mutant PHD fingers” value in assay [3] is “abolish interactions”.

On to “H3(3-10): peptide comprising residues Thr^3–Ser^10 but lacking Ala^1 and Arg^2 (TKQTARKS)”, for which, in the assay with CHD4 PHD2 finger (wild-type PHD2, even a 10-fold excess of peptide), the “NMR changes on titration” value is “no changes”.

These data come from paper PMC2885444 (The Biochemical journal, 2009).
